Experimental findings from ChEMBL document CHEMBL1909519, “L-Proline anchored multicomponent synthesis of novel pyrido[2,3-a]carbazoles; investigation of in vitro antimicrobial, antioxidant, cytotoxicity and structure activity relationship studies” (Eur J Med Chem, 2011) are described below.

Converted amounts (≈) assume the structure as drawn. Some results are limits rather than exact numbers.

For assay [1], the system named is Staphylococcus aureus. Briefly: Antibacterial activity against Staphylococcus aureus after 24 hrs by agar disk diffusion assay. In kind it is functional. The procedure, abridged: (§1)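 Agar well diffusion on nutrient agar against Gram-positive clinical isolates (PSG Hospital, Coimbatore). Compounds in DMSO tested at 0 (control), 25, 50, 75, 100; DMSO as solvent and negative control; ciprofloxacin ([…]) as positive control. Plates incubated 37 ± 2 °C, 24 h; zone of inhibition diameter read in mm.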
On the technique in general: In agar diffusion tests the substance spreads into inoculated agar from a disc or well.

Assay [2] concerns SK-OV-3. The experiment in a line: Cytotoxicity against human SKOV3 cells up to 50 ug/ml after 48 hrs by SRB assay. In kind it is functional, cell-based. The procedure, abridged:
(§2)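 Cells in RPMI-1640 with 10% heat-inactivated FBS, 1 mM NaHCO3, 2 mM L-glutamine, 37 °C, 5% CO2; seeded (B16F10 5 × 10⁴ cells/mL, others 1 × 10⁵ cells/mL), 24 h, then compounds in DMSO at 1.56–50 for 48 h, triplicate wells. TCA fixation, SRB staining 30 min, tris extraction, OD 520 nm; IC50 by linear regression, mean ± SD of three independent experiments; cisplatin positive control.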

Assay [3] deals with B16-F10. Briefly: Cytotoxicity against mouse B16F10 cells after 48 hrs by SRB assay. The note with it: B16-F10, 48 h. In kind it is functional, cell-based. The essentials:
as §2
For orientation: In SRB staining, fixed cells bind dye roughly in proportion to their protein.

Assay [4] deals with Escherichia coli. Briefly: Antibacterial activity against Escherichia coli at 25 ug/ml after 24 hrs by agar disk diffusion assay. In kind it is functional. To be noted: read-out: DIZ. The procedure, abridged: (§3)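 Gram-negative clinical isolates (PSG Hospital, Coimbatore) tested by agar well diffusion on nutrient agar. Compounds dissolved in DMSO at 0 (control), 25, 50, 75, 100; DMSO was the negative control and ciprofloxacin ([…]) the positive control. Incubation 37 ± 2 °C for 24 h, then inhibition zone diameter measured in mm.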

Assay [5] in a line: Cytotoxicity against human SK-MEL-12 cells after 48 hrs by SRB assay. The format is functional, cell-based. The essentials: as §2
Assay [6] deals with Radical scavenging activity. Briefly: Antioxidant activity assessed as DPPH radical scavenging activity after 30 mins by micro plate reader. The format is functional. The procedure, abridged:
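DPPH assay: various compound concentrations brought to volume with ethanol, mixed with 0.1 mM ethanolic DPPH alongside vitamin C standard; shaken 30 min at 24 °C, absorbance read at 517 nm; concentration giving 50% decrease determined.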
Background: DPPH is a stable violet radical that fades when it is reduced.

In assay [7] the test system is Escherichia coli. The experiment in a line: Antibacterial activity against Escherichia coli after 24 hrs by agar disk diffusion assay. The format is functional. The essentials:
as §3

In assay [8] the test system is Candida albicans. Briefly: Antifungal activity against Candida albicans after 48 hrs by agar disk diffusion assay. The format is functional. The essentials:
(§4)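 Fungal isolates (PSG Hospital, Coimbatore) grown on Sabouraud dextrose agar; agar well diffusion with compounds in DMSO at 0 (control), 25, 50, 75, 100. DMSO negative control, fluconazole ([…]) positive control. Plates held 28 ± 2 °C for 48 h; zone of inhibition diameter recorded in mm.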

The test system of assay [9] is Aspergillus niger. The experiment in a line: Antifungal activity against Aspergillus niger at 25 ug/ml after 48 hrs by agar disk diffusion assay. In kind it is functional. The note with it: read-out: DIZ. The procedure, abridged: as §4
The subject of assay [10] is Klebsiella pneumoniae. Briefly: Antibacterial activity against Klebsiella pneumoniae after 24 hrs by agar disk diffusion assay. The format is functional. The procedure, abridged: as §3
Assay [11] deals with Enterococcus faecalis. Briefly: Antibacterial activity against Enterococcus faecalis after 24 hrs by agar disk diffusion assay. In kind it is functional. The essentials:
as §1

The test system of assay [12] is Candida albicans. Briefly: Antifungal activity against Candida albicans at 25 ug/ml after 48 hrs by agar disk diffusion assay. The format is functional. To be noted: read-out: DIZ. The procedure, abridged: as §4
Assay [13] relates to Enterococcus faecalis. Briefly: Antibacterial activity against Enterococcus faecalis at 25 ug/ml after 24 hrs by agar disk diffusion assay. In kind it is functional. To be noted: read-out: DIZ. The essentials:
as §1

For assay [14], the system named is A549. The experiment in a line: Cytotoxicity against human A549 cells after 48 hrs by SRB assay. In kind it is functional, cell-based. To be noted: A549, 48 h. The procedure, abridged:
as §2

Assay [15] relates to Staphylococcus aureus. Briefly: Antibacterial activity against Staphylococcus aureus at 25 ug/ml after 24 hrs by agar disk diffusion assay. The format is functional. To be noted: read-out: DIZ. The essentials:
as §1

Assay [16] concerns Klebsiella pneumoniae. Briefly: Antibacterial activity against Klebsiella pneumoniae at 25 ug/ml after 24 hrs by agar disk diffusion assay. In kind it is functional. To be noted: read-out: DIZ. The essentials: as §3
Assay [17] deals with Aspergillus niger. Briefly: Antifungal activity against Aspergillus niger after 48 hrs by agar disk diffusion assay. In kind it is functional. The procedure, abridged:
as §4

The subject of assay [18] is HCT-15. The experiment in a line: Cytotoxicity against human HCT15 cells after 48 hrs by SRB assay. The format is functional, cell-based. The note with it: HCT-15, 48 h. The essentials:
as §2

Assay [19] deals with HCT-15. Briefly: Cytotoxicity against human HCT15 cells up to 50 ug/ml after 48 hrs by SRB assay. The format is functional, cell-based. The essentials: as §2
Assay [20] relates to Enterococcus faecalis. The experiment in a line: Antibacterial activity against Enterococcus faecalis at 50 ug/ml after 24 hrs by agar disk diffusion assay. The format is functional. The note with it: read-out: DIZ. The essentials:
as §1

For assay [21], the system named is A549. The experiment in a line: Cytotoxicity against human A549 cells up to 50 ug/ml after 48 hrs by SRB assay. In kind it is functional, cell-based. The essentials:
as §2

For assay [22], the system named is Staphylococcus aureus. Briefly: Antibacterial activity against Staphylococcus aureus at 50 ug/ml after 24 hrs by agar disk diffusion assay. The format is functional. The note with it: read-out: DIZ. The essentials:
as §1

A short description of assay [23]: Cytotoxicity against human SK-MEL-12 cells up to 50 ug/ml after 48 hrs by SRB assay. In kind it is functional, cell-based. The procedure, abridged:
as §2

Assay [24] deals with Aspergillus niger. Briefly: Antifungal activity against Aspergillus niger at 50 ug/ml after 48 hrs by agar disk diffusion assay. In kind it is functional. To be noted: read-out: DIZ. The essentials:
as §4

Assay [25] concerns Klebsiella pneumoniae. The experiment in a line: Antibacterial activity against Klebsiella pneumoniae at 50 ug/ml after 24 hrs by agar disk diffusion assay. In kind it is functional. To be noted: read-out: DIZ. The essentials: as §3
Assay [26] deals with B16-F10. Briefly: Cytotoxicity against mouse B16F10 cells up to 50 ug/ml after 48 hrs by SRB assay. The format is functional, cell-based. The essentials: as §2
The test system of assay [27] is Candida albicans. The experiment in a line: Antifungal activity against Candida albicans at 50 ug/ml after 48 hrs by agar disk diffusion assay. The format is functional. To be noted: read-out: DIZ. The essentials: as §4
Assay [28] concerns Escherichia coli. Briefly: Antibacterial activity against Escherichia coli at 50 ug/ml after 24 hrs by agar disk diffusion assay. The format is functional. The note with it: read-out: DIZ. The procedure, abridged:
as §3

For assay [29], the species on record is Homo sapiens. Briefly: Ratio of cisplatin IC50 to compound IC50 for human SK-MEL-12. The format is functional.
Assay [30] has as its system A549. The experiment in a line: Ratio of cisplatin IC50 to compound IC50 for human A549 cells. In kind it is functional.
The test system of assay [31] is HCT-15. Briefly: Ratio of cisplatin IC50 to compound IC50 for human HCT15 cells. The format is functional.
Assay [32] deals with SK-OV-3. Briefly: Cytotoxicity against human SKOV3 cells after 48 hrs by SRB assay. The format is functional, cell-based. To be noted: SK-OV-3, 48 h. The procedure, abridged:
as §2

The MIC is the lowest concentration found to suppress growth. Read a low MIC as a more susceptible organism. As usually defined, the IC50 is the concentration that gives 50% inhibition. As for `CCOC(=O)c1c(N)nc2c(c1-c1cccs1)CCc1c-2[nH]c2ccc(C)cc12`, the minimal inhibitory concentration (MIC) worked out at 25 µg/mL (≈ 62 µM) in [1]; 25 µg/mL (≈ 62 µM) in assay [7]; 75 µg/mL (≈ 186 µM) in assay [8]; 25 µg/mL (≈ 62 µM) in [10]; 25 µg/mL (≈ 62 µM) in assay [11]; 75 µg/mL (≈ 186 µM) in assay [17]. For the same molecule, the 50% inhibitory concentration (IC50) entry is “Not Active” in assay [2]; 19.4 µg/mL (≈ 48 µM) in assay [3]; 48.2 µg/mL (≈ 119 µM) in assay [5]; 244.85 µg/mL (≈ 607 µM) in assay [6]; 23.4 µg/mL (≈ 58 µM) in assay [14]; 22.5 µg/mL (≈ 55.8 µM) in [18]. Besides, the zone of inhibition at 25 µg/mL was 26 mm in [4]; 17 mm in assay [9]; 18 mm in assay [12]; 28 mm in [13]; 27 mm in assay [15]; 29 mm in assay [16].

On to `CCOC(=O)c1c(N)nc2c(c1-c1ccc(N(C)C)cc1)CCc1c-2[nH]c2ccc(C)cc12`, for which the 50% inhibitory concentration (IC50) entry in assay [19], in assay [21], in [2], in assay [23] and in [26] was “Not Active” throughout. For the same molecule, the zone of inhibition at 50 µg/mL amounted to 18 mm in assay [20]; 21 mm in assay [22]; 7 mm in assay [24]; 22 mm in assay [25]; 5 mm in assay [27]; 19 mm in assay [28]. For the same molecule, the minimum inhibitory concentration (MIC) in [1] is 50 µg/mL (≈ 113 µM); in assay [7], 50 µg/mL (≈ 113 µM); in assay [8], more than 100 µg/mL; in [10], 50 µg/mL (≈ 113 µM); in assay [11], 50 µg/mL (≈ 113 µM); in [17], more than 100 µg/mL.

With `Cc1ccc2[nH]c3c(c2c1)CCc1c-3nc(N)c(C#N)c1-c1cc2ccccc2nc1Cl`, the MIC is 25 µg/mL (≈ 57.4 µM) in assay [1]; 25 µg/mL (≈ 57.4 µM) in [7]; more than 100 µg/mL in assay [8]; 25 µg/mL (≈ 57.4 µM) in [10]; 25 µg/mL (≈ 57.4 µM) in assay [11]; more than 100 µg/mL in [17]. Further, the IC50 was determined as 5.89 µg/mL (≈ 13.5 µM) in assay [3]; 4.48 µg/mL (≈ 10.3 µM) in assay [5]; 163.07 µg/mL (≈ 374 µM) in assay [6]; 3.72 µg/mL (≈ 8.53 µM) in assay [14]; 21.9 µg/mL (≈ 50.3 µM) in assay [32]; 4.43 µg/mL (≈ 10.2 µM) in assay [18]. For the same molecule, the zone of inhibition at 25 µg/mL was determined as 23 mm in assay [4]; 6 mm in assay [9]; 10 mm in assay [12]; 24 mm in [13]; 25 mm in assay [15]; 25 mm in [16]. The figures for the Ratio IC50 in [29], in assay [30] and in assay [31] were 2.32, 1.51 and 1.79, respectively.

As to `CCOC(=O)c1c(N)nc2c(c1-c1ccc(Br)cc1)CCc1c-2[nH]c2ccc(C)cc12`, the IC50 entry in assay [19] is “Not Active”; in assay [21] it was “Not Active”; in assay [2], “Not Active”; in [6], 214.77 µg/mL (≈ 451 µM); in [23] it was “Not Active”; in assay [26] it was “Not Active”. Moreover, the MIC in assay [1] is 25 µg/mL (≈ 52.5 µM); in assay [7] it was 25 µg/mL (≈ 52.5 µM); in [8] it was more than 100 µg/mL; in assay [10], 25 µg/mL (≈ 52.5 µM); in [11] it was 25 µg/mL (≈ 52.5 µM); in assay [17], more than 100 µg/mL. For the same molecule, the zone of inhibition at 25 µg/mL stood at 21 mm in assay [4]; 5 mm in assay [9]; 7 mm in assay [12]; 22 mm in [13]; 23 mm in [15]; 25 mm in assay [16].

Take `O=C1O[C@H]([C@@H](O)CO)C(O)=C1O` [ASCORBIC ACID]: in [6], the IC50 stood at 45.94 µg/mL (≈ 261 µM).
